{"source": "paper PMC12334608", "about": "(Nature Communications, 2025)", "molecules": {"B1": {"name": "ACOX-1.1(H396G) (enzyme, C. elegans, UniProt O62140 1-674, looked up)", "chain": "MVHLNKTIQEGDNPDLTAERLTATFDTHAMAAQIYGGEMRARRRREITAKLAEIPELHDSMPLPYMTREEKIMESARKLTVLTQRMSEIIDPTDAGELYHLNNEVLGIEGNPMALHGVMFIPALNAQASDEQQAKWLIRALRREIIGTYAQTEMGHGTNLQNLETTATYDIGTQEFVLHTPKITALKWWPGNLGKSSNYAVVVAHMYIKGKNFGPHTFMVPLRDEKTHKPLPGITIGDIGPKMAYNIVDNGFLGFNNYRIPRTNLLMRHTKVEADGTYIKPPHAKINYSAMVHVRSYMLTGQAIMLSYALNIATRYSAVRRQGQIDKNEPEVKVLEYQTQQHRLFPFIARAYAFQFAGAETVKLYERVLKEMKSGNVSLMADLHALTSGLKSVVTGQTGEGIEQARMACGGHGYSMASYISEIYGVAIGGCTYEGENMVMLLQLARYLVKSAALVKSGKASQLGPLVAYLGARSEPTSLIDRVPNGGITEYIKTFQHIAKRQTLKAANKFFGLMENGEKREIAWNKSSVELNRASRLHTRLFIVEAFARRVNEIGDITIKEALSDLLHLHVNYELLDVATYALEDGFMSSTQLDYVRDQLYFYLQKIRPNAVSLLDSWEFSDRELRSVLGRRDGHVYENLFKWAKESPLNKTDVLPSVDTYLKPMMEKARQSKL"}, "B2": {"name": "ACOX-1.1(R536E) (enzyme, C. elegans, UniProt O62140 1-674, looked up)", "chain": "B1 chain with G396H, R536E"}}, "key": {"ACOX-1.1 [1]": {"molecular_target": "T1, ACOX-1.1 (Caenorhabditis elegans, UniProt O62140)", "T1 sequence (O62140 1-674)": "B1 chain with G396H", "test": "Enzyme-coupled kinetic assay, wild-type ACOX-1.1 as purified", "type": "biochemical, C. elegans", "details": "for rescue of the time-dependent decrease in enzymatic activity: incubation with FAD plus nucleotide, compared with ATP"}, "ACOX-1.1(R343Q)": {"molecular_target": "T2, ACOX-1.1(R343Q) (Caenorhabditis elegans, UniProt O62140, R343Q)", "T2 sequence (O62140 1-674 R343Q)": "B1 chain with R343Q, G396H", "test": "Enzyme-coupled kinetic assay, ACOX-1.1", "type": "biochemical, C. elegans"}, "ACOX-1.1 [2]": {"molecular_target": "T1, ACOX-1.1", "test": "FAD koff rate by fluorescence polarization", "type": "binding, C. elegans", "details": "read-out: koff of FAD", "in_short": "(§1)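 FAD-bound, non-dialyzed enzyme at 5 μM was run in triplicate. FAD fluorescence anisotropy was recorded in polarization mode on a plate reader over 1 h, with 5 μM FAD alone as the gain/focus control. koff was obtained by fitting to a dissociation kinetics equation. Preparations were 46% (wild type) and 66% (E434A) FAD-bound per dimer.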"}, "ACOX-1.1(E434A)": {"test_system": "ACOX-1.1(E434A)", "test": "FAD koff rate by fluorescence polarization", "type": "binding, C. elegans", "in_short": "as §1"}, "ACOX-1.1(R343A)": {"molecular_target": "T3, ACOX-1.1(R343A) (Caenorhabditis elegans, UniProt O62140, R343A)", "T3 sequence (O62140 1-674 R343A)": "B1 chain with R343A, G396H", "test": "Enzyme-coupled kinetic assay, ACOX-1.1", "type": "biochemical, C. elegans"}, "apo ACOX-1.1 [3]": {"molecular_target": "T4, apo ACOX-1.1 (Caenorhabditis elegans, UniProt O62140)", "T4 sequence (O62140 1-674)": "B1 chain with G396H", "test": "FAD and ATP dissociation constants by fluorescence polarization", "type": "binding, C. elegans"}, "apo ACOX-1.1 [4]": {"molecular_target": "T4, apo ACOX-1.1", "test": "Enzyme-coupled kinetic assay, wild-type apo ACOX-1.1", "type": "biochemical, C. elegans"}, "SEC": {"molecular_target": "the molecule itself", "test": "SEC"}}, "note": "Substitutions are numbered along the chain they refer to. Numbers in names are those of the source. Where two headings read alike, the source gives them in different places."}
{"molecule": "Nc1ncnc2c1ncn2[C@@H]1O[C@H](COP(=O)(O)OP(=O)(O)O)[C@@H](O)[C@H]1O", "note": "[ADP]", "values": [{"measurement": "rescue of the time-dependent decrease in enzymatic activity", "setting": "ACOX-1.1 [1]", "result": "None of these nucleotides are able to rescue the time-dependent decrease in enzymatic activity as well as ATP"}]}
{"molecule": "Nc1ncnc2c1ncn2[C@@H]1O[C@H](COP(=O)(O)O)[C@@H](O)[C@H]1O", "note": "[AMP]", "values": [{"measurement": "rescue of the time-dependent decrease in enzymatic activity", "setting": "ACOX-1.1 [1]", "result": "None of these nucleotides are able to rescue the time-dependent decrease in enzymatic activity as well as ATP"}]}
{"molecule": "Cc1cc2nc3c(=O)[nH]c(=O)nc-3n(C[C@H](O)[C@H](O)[C@H](O)COP(=O)(O)OP(=O)(O)OC[C@H]3O[C@@H](n4cnc5c(N)ncnc54)[C@H](O)[C@@H]3O)c2cc1C", "note": "[FAD]", "values": [{"measurement": "EC50", "setting": "ACOX-1.1(R343Q)", "result": "> 1", "unit": "mM"}, {"measurement": "koff", "setting": "ACOX-1.1 [2]", "result": 0.000536, "unit": "s⁻¹"}, {"measurement": "time in which about half of the bound FAD is lost", "setting": "ACOX-1.1(E434A); ACOX-1.1(E434A)", "result": "about half of the bound FAD is lost in an hour"}, {"measurement": "koff of FAD", "setting": "ACOX-1.1(E434A); catalytic mutant ACOX-1.1(E434A), 5 μM", "result": 0.72, "unit": "h⁻¹"}, {"measurement": "EC50", "setting": "ACOX-1.1(R343A)", "result": "> 1", "unit": "mM"}, {"measurement": "FAD needed to obtain a similar amount of rescue with FAD alone", "setting": "ACOX-1.1 [1]; no ATP", "result": "at least 100 μM"}, {"measurement": "Kd", "setting": "apo ACOX-1.1 [3]; KD of ACOX-1.1 for FAD, in the presence of ATP (350 μM)", "result": "~450", "unit": "nM"}, {"measurement": "KD of ACOX-1.1 for FAD", "setting": "apo ACOX-1.1 [3]; in the absence of ATP", "result": "could not be measured because it is too high"}, {"measurement": "EC50", "setting": "apo ACOX-1.1 [4]; EC50 for FAD (high-affinity site), 350 μM ATP, 95% CI: 358–476 nM", "result": 0.385, "unit": "µM"}, {"measurement": "EC50", "setting": "apo ACOX-1.1 [4]; lower EC50 for FAD, absence of ATP, 95% CI: 6.1–27.5 μM", "result": 13, "unit": "µM"}, {"measurement": "EC50", "setting": "apo ACOX-1.1 [4]; read-out: EC50 for FAD (low-affinity site), estimated, 350 μM ATP, 95% CI: 74–203 μM", "result": 177, "unit": "µM"}]}
{"molecule": "Nc1nc2c(ncn2[C@@H]2O[C@H](COP(=O)(O)OP(=O)(O)OP(=O)(O)O)[C@@H](O)[C@H]2O)c(=O)[nH]1", "note": "[GTP]", "values": [{"measurement": "rescue of the time-dependent decrease in enzymatic activity", "setting": "ACOX-1.1 [1]", "result": "None of these nucleotides are able to rescue the time-dependent decrease in enzymatic activity as well as ATP"}]}
{"molecule": "Nc1ncnc2c1ncn2[C@H]1C[C@H](O)[C@@H](COP(=O)(O)OP(=O)(O)OP(=O)(O)O)O1", "note": "[deoxy-ATP]", "values": [{"measurement": "rescue of the time-dependent decrease in enzymatic activity", "setting": "ACOX-1.1 [1]", "result": "None of these nucleotides are able to rescue the time-dependent decrease in enzymatic activity as well as ATP"}]}
{"molecule": "B1", "values": [{"measurement": "stoichiometry N", "setting": "SEC", "result": 2}]}
{"molecule": "B2", "values": [{"measurement": "stoichiometry N", "setting": "SEC", "result": 2}]}
